Laboratory results published in ChEMBL document CHEMBL4376891, “Benzenesulfonamide Derivatives as Calcium/Calmodulin-Dependent Protein Kinase Inhibitors and Antiviral Agents against Dengue and Zika Virus Infections” (J Med Chem, 2020).
Active and inactive are the calls of the source. The calls are words filed in the database; no cut-off is given here.

Tests used:
[1] = system: dengue virus type 2; assay: Antiviral activity against eGFP-fused Dengue virus 2 infected in human BE(2)-C cells assessed as viral infection level by measuring intensity of eGFP emission from infected cells at 3.13 uM incubated for 24 hrs relative to control; assay type: functional
In short: (§1)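 BE(2)C cells, in RPMI 1640 with 10% FBS, were infected with DENV-2-eGFP reporter virus (MOI 1) for 24 h with or without compound, using DMSO as solvent control. Cells were fixed in 4% paraformaldehyde and stained with Hoechst, then imaged by high-content analysis. eGFP intensity per cell number is given as % of solvent control. Values are means of 3 experiments.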

[2] = Cytotoxicity against human BE(2)-C cells assessed as cell proliferation at 6.25 uM incubated overnight by XTT assay relative to control; assay type: cell-based; details: read-out: Activity
[3] = system: dengue virus type 2; assay: Antiviral activity against eGFP-fused Dengue virus 2 infected in human BE(2)-C cells assessed as viral infection level by measuring intensity of eGFP emission from infected cells at 1.56 uM incubated for 24 hrs relative to control; assay type: functional; in short: as §1
[4] = biological target: Calcium/calmodulin-dependent protein kinase type II subunit alpha (Homo sapiens, UniProt Q9UQM7); assay: Inhibition of human CaMKIIalpha using calmodulin and syntide-2 incubated for 15 mins by ELISA
Sequence of Calcium/calmodulin-dependent protein kinase type II subunit alpha (Q9UQM7 whole entry): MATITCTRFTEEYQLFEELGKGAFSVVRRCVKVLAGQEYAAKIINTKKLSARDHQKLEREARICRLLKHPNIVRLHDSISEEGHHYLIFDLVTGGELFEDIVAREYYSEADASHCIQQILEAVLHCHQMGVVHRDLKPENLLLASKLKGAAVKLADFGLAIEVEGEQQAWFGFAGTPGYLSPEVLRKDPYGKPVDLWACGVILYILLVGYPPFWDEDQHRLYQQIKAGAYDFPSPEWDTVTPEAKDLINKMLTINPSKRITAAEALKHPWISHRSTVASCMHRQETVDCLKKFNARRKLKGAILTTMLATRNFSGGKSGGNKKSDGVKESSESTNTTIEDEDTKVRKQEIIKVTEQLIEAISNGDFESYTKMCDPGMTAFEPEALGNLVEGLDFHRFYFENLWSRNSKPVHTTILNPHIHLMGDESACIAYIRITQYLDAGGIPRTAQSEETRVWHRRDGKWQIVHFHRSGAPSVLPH

With `COc1ccc(S(=O)(=O)N(CCCC(=O)C2CCCCCC2)c2ccc3c(c2)CCCC3)cc1` the Activity [1] was 21.5%, the viability at 6.25 µM [2] was 104% and the Activity [3] was 87.2%.
In the case of `COc1ccc(S(=O)(=O)N(CCCC(=O)C2C3CC4CC(C3)CC2C4)c2ccccc2)cc1` (configuration not stated), the Activity [1] is reported as 51.1%, the viability at 6.25 µM [2] is reported as 96.7% and the Activity [3] is reported as 57.3%.
`COc1ccc(S(=O)(=O)N(CCCC(=O)c2ccc(F)cc2)c2ccccc2)cc1` gave an Activity [1] of 39.3%, a viability at 6.25 µM [2] of 56.1% and an Activity [3] of 55.9%.
In the case of `COc1ccc(S(=O)(=O)N(CCCC(=O)C2CCCCCC2)c2ccc(C3CCCCC3)cc2)cc1`, the Activity [1] is reported as 13.8% and the Activity [3] is reported as 36.1%.
Work on `COc1ccc(S(=O)(=O)N(CCCC(C)=O)c2ccccc2)cc1` yielded an Activity [1] of 100.8%, a viability at 6.25 µM [2] of 106% and an Activity [3] of 92.8%.
In the case of `CN([C@@H](Cc1ccc(OS(=O)(=O)c2cccc3cnccc23)cc1)C(=O)N1CCN(c2ccccc2)CC1)S(=O)(=O)c1cccc2cnccc12`, the IC50 [4] is reported as 1030 nM, the Activity [1] is reported as 22.3% and the viability at 6.25 µM [2] is reported as 65.7%. For the same compound, the Activity [3] was 33.5%.
Compound `O=C(CCCN(c1ccccc1)S(=O)(=O)c1ccc(Oc2ccccc2)cc1)C1CCCCCC1` has an Activity [1] of 73.4%, a viability at 6.25 µM [2] of 95.5% and an Activity [3] of 74.7%.
With `COc1ccc(S(=O)(=O)N(CCCC(=O)C2CCCCC2)c2ccccc2)cc1` the Activity [1] was 63.3%, the viability at 6.25 µM [2] was 107% and the Activity [3] was 68.9%.
For `Cc1ccc(S(=O)(=O)N(CCCC(=O)C2CCCCCC2)c2ccccc2)cc1`, the Activity [1] was 76.9%, the viability at 6.25 µM [2] was 99.5% and the Activity [3] was 93.9%.
For `COc1ccc(S(=O)(=O)NCCCC(=O)c2ccc(F)cc2)cc1`, the inhibition [4] was “Active”, the Activity [1] was 122.6% and the viability at 6.25 µM [2] was 106%. For the same compound, the Activity [3] was 110.1%.
For `COc1ccc(S(=O)(=O)N(CCCC(=O)C2CCC2)c2ccccc2)cc1`, the Activity [1] was 33%, the viability at 6.25 µM [2] was 93.9% and the Activity [3] was 42.8%.
Work on `O=C(CCCN(c1ccccc1)S(=O)(=O)c1ccc(OC(F)(F)F)cc1)C1CCCC1` yielded an Activity [1] of 118.2%, a viability at 6.25 µM [2] of 92.4% and an Activity [3] of 102.6%.
In the case of `COc1ccc(S(=O)(=O)N(CCO)c2ccccc2CN(C)C/C=C/c2ccc(Cl)cc2)cc1`, the Activity [1] is reported as 14.5%, the viability at 6.25 µM [2] is reported as 84.3% and the Activity [3] is reported as 30.5%.
In the case of `COc1ccc(S(=O)(=O)N(CCCC(=O)C2CCCC2)c2ccccc2)cc1`, the Activity [1] is reported as 25.1% and the Activity [3] is reported as 34.6%.
For `COc1ccc(S(=O)(=O)N(CCCC(O)c2ccc(F)cc2)c2ccccc2)cc1` (configuration not stated), the inhibition [4] was “Active”, the Activity [1] was 48.5% and the viability at 6.25 µM [2] was 76.3%. It also gave an Activity [3] of 59.4%.
Compound `COc1ccc(S(=O)(=O)N(C)CCCC(=O)c2ccc(F)cc2)cc1` has an Activity [1] of 100.9%, a viability at 6.25 µM [2] of 106% and an Activity [3] of 100%.
Work on `COc1ccc(S(=O)(=O)N(CCCC(=O)C2CCCCCC2)C2CCCCC2)cc1` yielded an Activity [1] of 65.7%, a viability at 6.25 µM [2] of 97.5% and an Activity [3] of 85.7%.
